TRPC4 inh – inhibitors of mouse TRPC4 channel, primary screen, Fluo4 calcium, HEK293 TRPC4beta/mu-opioid cells; DAMGO-evoked Fluo4 calcium flux; hits give low values; B-score at 10 µM; Short transient receptor potential channel 4 (Mus musculus), Q9QUQ5; 300,000 compounds, 0.39% hits;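 active means B-score over 3 SD under the library average, no early fluorescence shift, positive overall ratio signal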
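test system = HEK293 cells with stable TRPC4beta plus mu-opioid receptor expression | detection = Fluo4 Ca2+ flux fluorescence | read-out = integrated fluorescence ratio relative to baseline, converted to per-well B score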
TRPC4 potent – positive allosteric modulators of TRPC4, primary screen, cell-based, mouse TRPC4beta, HEK293 mu-opioid, Fluo-4 calcium; Short transient receptor potential channel 4 (Mus musculus), Q9QUQ5; DAMGO EC20, Fluo-4 Ca2+ flux; hits give high values; B-score at 10 µM; 310,000 compounds, 0.42% hits; AID 2227, 2009;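 active means B-score of calcium response area above 5 SD of library B-scores, with initial fluorescence ratio within 5 SD of library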
TRPC6 inhibitor – mouse TRPC6 channel inhibitors, primary screen, cell-based, HEK293, membrane potential dye; Short transient receptor potential channel 6 (Mus musculus), Q61143; ACh-evoked depolarization; hits give low values; B-score at 10 µM; 310,000 compounds, 1.1% hits; AID 2553, 2010;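 active means B-score under library mean minus 3 SD, initial fluorescence not abnormally high, positive integrated signal ratio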;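 further: B-score derived from integrated fluorescence ratio over the kinetic read; more negative B-score means stronger inhibition of depolarization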
Target sequence (Q61143 whole entry, looked up): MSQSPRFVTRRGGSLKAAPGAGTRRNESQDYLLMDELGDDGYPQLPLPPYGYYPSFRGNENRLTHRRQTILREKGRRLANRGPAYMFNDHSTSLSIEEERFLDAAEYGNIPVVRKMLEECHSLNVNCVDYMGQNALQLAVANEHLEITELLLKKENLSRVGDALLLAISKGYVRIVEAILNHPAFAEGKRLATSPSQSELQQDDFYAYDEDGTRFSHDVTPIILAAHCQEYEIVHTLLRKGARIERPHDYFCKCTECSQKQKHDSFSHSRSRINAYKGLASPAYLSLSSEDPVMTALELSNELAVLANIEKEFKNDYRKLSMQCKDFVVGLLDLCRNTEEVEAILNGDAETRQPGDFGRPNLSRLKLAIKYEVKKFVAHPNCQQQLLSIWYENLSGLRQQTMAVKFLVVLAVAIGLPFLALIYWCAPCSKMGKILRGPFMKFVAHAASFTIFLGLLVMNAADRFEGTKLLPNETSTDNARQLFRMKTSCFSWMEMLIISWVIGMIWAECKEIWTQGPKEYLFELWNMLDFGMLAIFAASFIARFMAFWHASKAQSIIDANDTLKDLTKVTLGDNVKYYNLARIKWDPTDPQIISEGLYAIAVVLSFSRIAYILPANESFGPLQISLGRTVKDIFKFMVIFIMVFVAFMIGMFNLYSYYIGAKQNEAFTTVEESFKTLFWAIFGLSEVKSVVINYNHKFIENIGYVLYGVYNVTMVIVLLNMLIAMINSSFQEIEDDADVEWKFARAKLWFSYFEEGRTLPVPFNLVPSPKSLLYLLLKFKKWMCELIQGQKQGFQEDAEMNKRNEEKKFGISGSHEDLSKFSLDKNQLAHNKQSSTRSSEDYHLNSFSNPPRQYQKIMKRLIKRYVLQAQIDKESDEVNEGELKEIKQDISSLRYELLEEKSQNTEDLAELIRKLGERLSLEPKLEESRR
TRPC4 act – activators of mouse TRPC4 channel, primary screen, Fluo4 calcium, HEK293 TRPC4beta/mu-opioid cells; AID 2237, 2010; B-score at 10 µM; Fluo4 calcium fluorescence; hits give high values; Short transient receptor potential channel 4 (Mus musculus), Q9QUQ5; 310,000 compounds, 0.49% hits;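 active means B-score above 5 SD of library B-scores, and initial fluorescence ratio not above library mean plus 5 SD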;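 further: positive B-score marks a calcium rise read as TRPC4 activation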
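Technique: kinetic Fluo4 calcium fluorescence; Test system: TRPC4beta and mu-opioid receptor HEK293 stable cells; Measure: B-scored integrated calcium fluorescence ratio; Benchmarks: low control buffer alone, high control maximal DAMGO; Schedule: 45 min room-temperature Fluo4 loading, 110 s read.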
TRPC6 act – mouse TRPC6 channel activators, primary screen, cell-based, HEK293, membrane potential dye; HEK293-TRPC6 membrane potential dye fluorescence; hits give high values; B-score at 10 µM; 310,000 compounds, 0.13% hits; AID 2550, 2010;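 active means B-score of the integrated fluorescence ratio above library mean plus 3 SD, and starting fluorescence ratio within library mean plus 5 SD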;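 further: higher score means more depolarization so channel activation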
TRPC4 sel inh 2 – second check of whether TRPC6 inhibitors also affect mouse TRPC4 | shares compounds with TRPC6 inhibitor | HEK293 TRPC4/MOR, membrane potential dye fluorescence; channel activated by saturating DAMGO dose | inhibition, % at 10 µM | 920 compounds, 42% hits | AID 2776;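 active means compounds whose fluorescence signal differed from control wells by over 3 SD, either direction, in both duplicate plates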
TRPC4 spec – mouse TRPC4 modulation by TRPC6 hits, confirmation, selectivity assay for TRPC6 inhibitor project, cell-based, HEK293 TRPC4/mu-opioid, membrane potential dye; shares compounds with TRPC6 inhibitor; membrane potential fluorescence; activity change, negative = inhibition, % at 10 µM; 920 compounds, 61% hits; AID 2777, 2010;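 active means rise or fall in signal beyond 3 SD of buffer-only wells in both replicate plates, either sign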;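 further: integrated kinetic ratio of fluorescence range over baseline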
HEK293 MPD ctr 2-1 – nonspecific membrane potential effects, parental HEK293, confirmation, counter-screen for TRPC6 inhibitor project, cell-based, second counter screen. AID 2779, 2010. parental HEK293 membrane potential dye fluorescence; maximal acetylcholine challenge after compound addition. shares compounds with TRPC6 inhibitor. 920 compounds, 31% hits. signal change vs control, % at 10 µM;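 active means membrane potential signal moving either way by over 3 SD of the maximum-effect control, in both duplicate plates, meaning non-specific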
HEK293 MPD ctr-1 – membrane potential modulation in parental HEK293, confirmation, counter-screen for TRPC6 inhibitor project, cell-based; shares compounds with TRPC6 inhibitor; AID 2780, 2010; 920 compounds, 60% hits; parental HEK293 membrane potential dye fluorescence; membrane potential signal change, % at 10 µM;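 active means membrane potential signal shifting up or down by more than 3 SD of buffer-only wells, on both duplicate plates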
HEK293 MPD ctr-2 – parental HEK293 membrane potential modulation, confirmation, counter-screen for TRPC6 modulator project, cell-based; membrane potential signal change, % at 10 µM; membrane potential dye fluorescence; 2,400 compounds, 51% hits; AID 488924, 2010; shares compounds with TRPC6 inhibitor;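 active means membrane potential signal moves up or down beyond 5 SD from buffer-only wells, on both duplicate plates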
HEK293 MPD ctr 2-2 – second counter-screen for TRPC6 modulators: effect in parental HEK293 cells; inhibition, % at 10 µM; 2,400 compounds, 14% hits; membrane potential dye fluorescence; after compound, maximal acetylcholine stimulation; AID 488926; shares compounds with TRPC6 inhibitor;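 active means membrane potential signal drops by more than 5 SD from the mean control signal, in both duplicate plates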
TRPC4 ctr mod – TRPC4 modulation by TRPC6 hit compounds, confirmation, selectivity assay for TRPC6 modulator project, cell-based, HEK293 TRPC4/mu-opioid, membrane potential dye, mouse | 2,400 compounds, 69% hits | AID 488927, 2010 | percent change from control (negative = decrease, positive = increase), % at 10 µM | membrane potential fluorescence | shares compounds with TRPC6 inhibitor;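 active means membrane potential signal moved up or down beyond 5 SD of buffer control wells, in both duplicate plates, actives on both sides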
TRPC4 ctr inh 2 – second selectivity test of TRPC6 modulators against mouse TRPC4; 2,400 compounds, 55% hits; HEK293 TRPC4/mu-opioid, membrane potential dye fluorescence; stimulated with maximal-effect DAMGO; shares compounds with TRPC6 inhibitor; inhibition, % at 10 µM;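 active means drop in membrane potential signal beyond 5 SD of the control wells in both duplicate plates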;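 further: TRPC4 counter screen for TRPC6 hits run under conditions tuned for TRPC6 not TRPC4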
TRPC6 block conf – mouse TRPC6 channel inhibitors, confirmation, HEK293 cells, membrane potential dye, duplicate; shares compounds with TRPC6 inhibitor; ACh-evoked depolarization; 3,300 compounds, 43% hits; inhibition, % at 10 µM;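 active means fluorescence ratio falls more than 5 SD below the full-stimulation control mean, in both duplicate runs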;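 further: integrated fluorescence ratio of peak minus minimum over baseline after agonist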
TRPC6 act confirm – mouse TRPC6 channel activators, confirmation, HEK293 cells, membrane potential dye, duplicate. 2,800 compounds, 11% hits. AID 488961, 2010. HEK293-TRPC6 membrane potential dye fluorescence, FDSS. shares compounds with TRPC6 inhibitor. activation, % at 10 µM;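 active means ratio signal rise beyond 5 SD above unstimulated control wells' mean, seen in both duplicate runs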
Hits are given with their value; 0 = inactive; - = no result shown. Most compounds without a hit are left out; they make up all but 2.3% or so of the library.

SMILES | TRPC4 inh | TRPC4 potent | TRPC6 inhibitor | TRPC4 act | TRPC6 act | HEK293 MPD ctr-2 | HEK293 MPD ctr 2-2 | TRPC4 ctr mod | TRPC4 ctr inh 2 | TRPC6 block conf | TRPC6 act confirm | others
O=C(Nc1ccnn1C1CCN(Cc2cccc(O)c2)CC1)C1CCCC1 | 0 | 0 | 0 | 0 | 0 | - | - | - | - | - | -
CCOc1ccc(CNS(=O)(=O)c2c(C)nc3sccn3c2=O)cc1OC | 0 | 0 | 0 | 0 | 0 | - | - | - | - | - | -
Cc1ccc(S(=O)(=O)N2CCC(=O)N(CCOC(=O)Nc3ccccc3C)CC2)cc1 | 0 | 0 | 0 | 0 | 0 | - | - | - | - | - | -
CCC(O)CNc1nc(SC)nc2sc3c(c12)CCN(C)C3 (stereo not given) | 0 | 0 | -7.2 | 0 | 0 | -167% | 0 | -39% | 36% | 0 | 0
COc1ccc(CCNC(=O)Cn2nnc(-c3cccs3)n2)cc1OC | 0 | 0 | -5.8 | 0 | 0 | 0 | 0 | 0 | 0 | 0 | 0
CNCCCOc1cccc(OC(C)C)c1 | 0 | 0 | 0 | 0 | 0 | - | - | - | - | - | -
CC(C)(C)c1ccc(OCCCNC2CCCC2)cc1 | 0 | 0 | -5.8 | 0 | 0 | 209% | 62% | 47% | 40% | 66% | -
C=CC[N+]1(CC#CCOC(c2ccccc2)c2ccccc2)CCOCC1 | 0 | 0 | -5.5 | 0 | 0 | 0 | 0 | -16% | 0 | 37% | 0
c1ccc2c(c1)nc(N1CCCCCC1)c1ccccc12 | 0 | 0 | 0 | 0 | 0 | - | - | - | - | - | -
Cc1cccc(N2CCN(C(=O)C(C)n3nc(C)n4c(cc5occc54)c3=O)CC2)c1C (stereo not given) | 0 | 0 | -5.1 | 0 | 0 | 0 | 0 | 14% | 0 | 0 | -
O=C(NCc1cccs1)C1CCCN1C(=O)Nc1ccc(F)cc1 (stereo not given) | 0 | 0 | 0 | 0 | 0 | - | - | - | - | - | -
O=C(COC(=O)CNS(=O)(=O)c1cccc(Br)c1)Nc1ccccc1Sc1ccccc1 | 0 | 0 | 0 | 0 | 0 | - | - | - | - | - | -
COc1ccc(C(C(=O)NC2CCCC2)N(C(=O)c2csnn2)C2CCCC2)cc1 (stereo not given) | 0 | 0 | -6.3 | 0 | 0 | 0 | 0 | 18% | 0 | 0 | -
CCOC(=O)c1c(CNc2ccncc2)n(C)c2cc(Br)c(O)cc12 | 0 | 0 | -8.3 | 0 | 0 | - | - | - | - | 60% | 0 | TRPC4 sel inh 2=70%;TRPC4 spec=-27%;HEK293 MPD ctr 2-1=-46%;HEK293 MPD ctr-1=-370%
O=C(CSc1nc2c(c(=O)n1-c1ccc(Br)cc1)SCC2)NCC1CCCO1 (stereo not given) | 0 | 0 | -5 | 0 | 0 | 108% | 0 | 25% | 32% | 51% | -
Cc1ccc(-c2nnc3ccc(SCC(=O)Nc4cc(C)on4)nn23)cc1 | 0 | 0 | 0 | 0 | 0 | - | - | - | - | - | -
CCC(c1nnc(SCC(=O)NCCc2ccc(Cl)cc2Cl)o1)N(C)C (stereo not given) | 0 | 0 | 0 | 0 | 0 | - | - | - | - | - | -
COc1ccc2c(c1)c(C(=O)CN1CCc3ccccc3C1)c(C)n2C | 0 | 0 | -6.5 | 0 | 0 | -88% | 0 | -16% | 59% | 44% | 0
CCOC(=O)c1c(NC(=O)COC(=O)CCOc2ccc(OCC)cc2)sc(C(=O)N(C)C)c1C | 0 | 61 | 0 | 0 | 13 | 279% | 0 | 165% | 72% | 0 | 124%
Cc1ccc(C(=O)NCC(=O)OCCCOC(=O)CNC(=O)c2ccc(C)cc2)cc1 | 0 | 0 | 0 | 0 | 0 | - | - | - | - | - | -
CC1(c2nnc(-c3cccc(Cl)c3)o2)CC(c2ccc(F)cc2)=NO1 (stereo not given) | 0 | 0 | 0 | 0 | 0 | - | - | - | - | - | -
Cn1c(=O)c2c(nc(N3CCOCC3)n2CCSc2ncccn2)n(C)c1=O | 0 | 0 | -5.6 | 0 | 0 | -360% | 0 | -56% | 0 | 0 | 0
CCOC(=O)CCNC(=O)N1CCCC(N2CCN(c3ccc(OC)cc3)CC2)C1 (stereo not given) | 0 | 0 | 0 | 0 | 0 | - | - | - | - | - | -
CN(C)CCCN(C(=O)c1ccc(C(=O)c2ccccc2)cc1)c1nc2cc3c(cc2s1)OCO3 | 0 | 0 | 0 | 0 | 0 | - | - | - | - | - | -
COc1cccc(NC(=O)c2ccccc2Oc2ccccc2)c1 | 0 | 0 | -5.3 | 0 | 0 | 0 | 0 | 14% | 0 | 0 | 0
C=CCNC(=O)COC(=O)c1c2c(nc3ccccc13)CCC2 | 0 | 0 | 0 | 0 | 0 | - | - | - | - | - | -

Compound activity as filed in PubChem BioAssay.
